Assay results collected from several papers.
Each line is one published result; the experiments were not run side by side.
CDK9: Cyclin-dependent kinase 9 (CDK9, Homo sapiens, UniProt P50750)
CDK9 with cyclin T1: Cyclin-dependent kinase 9, with cyclin T1 (CDK9, Homo sapiens, UniProt P50750)

Structure (SMILES)	target	assay	setting	measurement	result
O=c1[nH]c2ccccc2n1C1CCN(Cc2ccc(-c3[nH]c4cc5ncnc5cc4nc3-c3ccccc3)cc2)CC1	Cyclin-dependent kinase 9, with cyclin K (CDK9, Homo sapiens, UniProt P50750)	cell-free assay	0.5 µM	remaining signal	108%
Nc1ncc(-c2nc(N3CCOCC3)nc(N3CCOCC3)n2)c(C(F)F)n1	CDK9	binding, competition with immobilised ligand	10 µM	remaining binding	99%
C#Cc1n[nH]c2c(-c3cn(C(C)c4ccccn4)c(=O)[nH]c3=O)cc(F)cc12 (centres unmarked)	CDK9 with cyclin T1	enzyme activity, inhibitor	1 µM	inhibition	20.9%
Cc1nn(C)cc1-c1nc2c(N3CCN(Cc4ccc(Cl)cc4)CC3)c(Cl)cnc2[nH]1	CDK9	binding, competition with immobilised ligand	1 µM	remaining binding	100%
Cn1cncc1[C@](O)(COc1ccc(C#N)cc1-c1ccc(OC(F)(F)F)cc1)c1ccc(C#N)cc1	CDK9	cell-free assay, competition with immobilised ligand	1 µM	remaining binding	100%
COc1ncccc1-c1cnn2ccc(N3CCN(C(=O)OC(C)C)CC3)nc12	CDK9	binding, competition with immobilised ligand	1 µM	remaining binding	93%
N#CC1(c2ccccn2)CCN(Cc2cc(C(=O)O)c(=O)n3ccccc23)CC1	CDK9	cell-free assay, competition with immobilised ligand	1 µM	remaining binding	99%
Cn1cc(-c2cccc(N3CCc4c(sc5c4CC(C)(C)C5)C3=O)c2CO)cc(Nc2ccncn2)c1=O	CDK9 with cyclin T1	enzyme activity, inhibitor	1 µM	inhibition	11%
